Assay results taken from ChEMBL document CHEMBL3400032 (Bioorg Med Chem, 2015).
Activity calls are given as the source filed them. No cut-off for these calls is given here.

Key:
[1] = Drug metabolism in Sprague-Dawley rat liver S9 fraction assessed as compound remaining at 1 uM after 30 mins by HPLC/MS/MS analysis relative to control; format: ADME, subcellular; conditions: read-out: Stability
Procedure, shortened: (§1)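 Test compound at 1 µM final, incubated 30 min at 37 °C in serum, or in S9 mix (50 mM potassium phosphate pH 7.4, 3 mM NADPH, 1 mg protein/mL pooled male SD rat or human liver S9). Preincubated 5 min at 37 °C, compound added in acetonitrile–water (1:1), stopped with ice-cold acetonitrile, centrifuged, filtered, parent and carboxylate hydrolysate quantified by HPLC-MS/MS.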

[2] = Drug metabolism in rat serum assessed as compound remaining at 1 uM after 30 mins by HPLC/MS/MS analysis relative to control; format: ADME, cell-free; conditions: read-out: Stability; procedure, shortened: as §1
[3] = Drug metabolism in human liver S9 fraction assessed as compound remaining at 1 uM after 30 mins by HPLC/MS/MS analysis relative to control; format: ADME, subcellular; conditions: read-out: Stability; procedure, shortened: as §1
[4] = Drug metabolism in human serum assessed as compound remaining at 1 uM after 30 mins by HPLC/MS/MS analysis relative to control; format: ADME, cell-free; conditions: read-out: Stability; procedure, shortened: as §1
[5] = Permeability of the compound at pH 5 by PAMPA; format: ADME; conditions: read-out: permeability
[6] = Permeability of the compound at pH 7.4 by PAMPA; format: ADME; conditions: read-out: permeability
Dipeptidyl peptidase 4 = Dipeptidyl peptidase 4 (Homo sapiens, UniProt P27487); assay: Inhibition of human DPP4
Sequence of Dipeptidyl peptidase 4 (P27487 whole entry): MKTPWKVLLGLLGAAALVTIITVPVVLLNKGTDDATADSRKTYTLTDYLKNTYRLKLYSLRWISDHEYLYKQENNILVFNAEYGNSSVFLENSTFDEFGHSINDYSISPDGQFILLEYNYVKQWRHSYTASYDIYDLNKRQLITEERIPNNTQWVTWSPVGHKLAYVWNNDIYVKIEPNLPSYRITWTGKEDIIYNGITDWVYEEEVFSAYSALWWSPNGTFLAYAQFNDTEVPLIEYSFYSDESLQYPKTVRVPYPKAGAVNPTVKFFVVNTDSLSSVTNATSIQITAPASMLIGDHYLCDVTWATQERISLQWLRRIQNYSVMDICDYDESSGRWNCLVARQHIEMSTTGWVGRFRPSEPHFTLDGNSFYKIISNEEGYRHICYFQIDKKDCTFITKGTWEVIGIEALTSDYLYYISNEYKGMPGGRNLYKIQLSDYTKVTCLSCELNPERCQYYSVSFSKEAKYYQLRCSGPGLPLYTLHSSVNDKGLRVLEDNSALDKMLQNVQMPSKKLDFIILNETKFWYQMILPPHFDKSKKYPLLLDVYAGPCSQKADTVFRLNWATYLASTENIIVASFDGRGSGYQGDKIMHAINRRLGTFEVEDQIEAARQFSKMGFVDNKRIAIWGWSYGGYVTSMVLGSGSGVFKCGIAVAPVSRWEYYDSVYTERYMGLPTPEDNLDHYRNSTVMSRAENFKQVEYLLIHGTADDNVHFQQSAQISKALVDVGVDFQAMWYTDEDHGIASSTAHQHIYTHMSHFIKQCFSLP

Rattus norvegicus [7] = assay: Cmax in rat assessed as 2-(3-aminopiperidin-1-yl)-3-(2-chloro-5-fluorobenzyl)-5-methyl-4-oxo-4,5-dihydro-3H-imidazo[4,5-c]quinoline-8-carboxylic acid level at 10 mg/kg, po; format: ADME, organism-based; design: dose 10 mg/kg, route oral; conditions: in vivo
Rattus norvegicus [8] = assay: Tmax in rat assessed as 2-(3-aminopiperidin-1-yl)-3-(2-chloro-5-fluorobenzyl)-5-methyl-4-oxo-4,5-dihydro-3H-imidazo[4,5-c]quinoline-8-carboxylic acid level at 10 mg/kg, po; format: ADME, organism-based; design: dose 10 mg/kg, route oral; conditions: in vivo
Rattus norvegicus [9] = assay: AUC in rat assessed as 2-(3-aminopiperidin-1-yl)-3-(2-chloro-5-fluorobenzyl)-5-methyl-4-oxo-4,5-dihydro-3H-imidazo[4,5-c]quinoline-8-carboxylic acid level at 10 mg/kg, po; format: ADME, organism-based, Plasma; design: dose 10 mg/kg, route oral; conditions: in vivo
Rattus norvegicus [10] = assay: Oral bioavailability in rat assessed as 2-(3-aminopiperidin-1-yl)-3-(2-chloro-5-fluorobenzyl)-5-methyl-4-oxo-4,5-dihydro-3H-imidazo[4,5-c]quinoline-8-carboxylic acid level at 10 mg/kg; format: ADME, organism-based; conditions: in vivo
[11] = Solubility of the compound at pH 7.4; format: physicochemical; conditions: buffer
[12] = Solubility of the compound at pH 5.5; format: physicochemical; conditions: buffer
[13] = Solubility of the compound at pH 2.5; format: physicochemical; conditions: buffer
Rattus norvegicus [14] = assay: AUC in rat assessed as 2-(3-aminopiperidin-1-yl)-3-(2-chloro-5-fluorobenzyl)-5-methyl-4-oxo-4,5-dihydro-3H-imidazo[4,5-c]quinoline-7-carboxylic acid level at 10 mg/kg, po; format: ADME, organism-based, Plasma; design: dose 10 mg/kg, route oral; conditions: in vivo
Rattus norvegicus [15] = assay: Oral bioavailability in rat assessed as 2-(3-aminopiperidin-1-yl)-3-(2-chloro-5-fluorobenzyl)-5-methyl-4-oxo-4,5-dihydro-3H-imidazo[4,5-c]quinoline-7-carboxylic acid level at 10 mg/kg; format: ADME, organism-based; conditions: in vivo
[16] = Drug metabolism in Sprague-Dawley rat liver S9 fraction assessed as 2-(3-aminopiperidin-1-yl)-3-(2-chlorobenzyl)-5-methyl-4-oxo-4,5-dihydro-3H-imidazo[4,5-c]quinoline-7-carboxylic acid formation at 1 uM after 30 mins by HPLC/MS/MS analysis relative to control; format: ADME, subcellular; conditions: s9, 0.5 h; procedure, shortened: as §1
Serum [17] = assay: Drug metabolism in rat serum assessed as 2-(3-aminopiperidin-1-yl)-3-(2-chlorobenzyl)-5-methyl-4-oxo-4,5-dihydro-3H-imidazo[4,5-c]quinoline-7-carboxylic acid formation at 1 uM after 30 mins by HPLC/MS/MS analysis relative to control; format: ADME, cell-free; conditions: 0.5 h; procedure, shortened: as §1
[18] = Drug metabolism in human liver S9 fraction assessed as metabolite 3 formation at 1 uM after 30 mins by HPLC/MS/MS analysis relative to control; format: ADME, subcellular; conditions: s9, 0.5 h; procedure, shortened: as §1
Serum [19] = assay: Drug metabolism in human serum assessed as 2-(3-aminopiperidin-1-yl)-3-(2-chlorobenzyl)-5-methyl-4-oxo-4,5-dihydro-3H-imidazo[4,5-c]quinoline-7-carboxylic acid formation at 1 uM after 30 mins by HPLC/MS/MS analysis relative to control; format: ADME, cell-free; conditions: 0.5 h; procedure, shortened: as §1
Rattus norvegicus [20] = assay: Cmax in rat assessed as 2-(3-aminopiperidin-1-yl)-3-(2-chlorobenzyl)-5-methyl-4-oxo-4,5-dihydro-3H-imidazo[4,5-c]quinoline-7-carboxylic acid level at 20 mg/kg, po; format: ADME, organism-based; design: dose 20 mg/kg, route oral; conditions: in vivo
Rattus norvegicus [21] = assay: Tmax in rat assessed as 2-(3-aminopiperidin-1-yl)-3-(2-chlorobenzyl)-5-methyl-4-oxo-4,5-dihydro-3H-imidazo[4,5-c]quinoline-7-carboxylic acid level at 20 mg/kg, po; format: ADME, organism-based; design: dose 20 mg/kg, route oral; conditions: in vivo
Rattus norvegicus [22] = assay: AUC in rat assessed as 2-(3-aminopiperidin-1-yl)-3-(2-chlorobenzyl)-5-methyl-4-oxo-4,5-dihydro-3H-imidazo[4,5-c]quinoline-7-carboxylic acid level at 20 mg/kg, po; format: ADME, organism-based, Plasma; design: dose 20 mg/kg, route oral; conditions: in vivo
Rattus norvegicus [23] = assay: Oral bioavailability in rat assessed as 2-(3-aminopiperidin-1-yl)-3-(2-chlorobenzyl)-5-methyl-4-oxo-4,5-dihydro-3H-imidazo[4,5-c]quinoline-7-carboxylic acid level at 20 mg/kg; format: ADME, organism-based; conditions: in vivo
[24] = Drug metabolism in Sprague-Dawley rat liver S9 fraction assessed as 2-(3-aminopiperidin-1-yl)-3-(2-chlorobenzyl)-5-methyl-4-oxo-4,5-dihydro-3H-imidazo[4,5-c]quinoline-8-carboxylic acid formation at 1 uM after 30 mins by HPLC/MS/MS analysis relative to control; format: ADME, subcellular; conditions: s9, 0.5 h; procedure, shortened: as §1
Serum [25] = assay: Drug metabolism in rat serum assessed as 2-(3-aminopiperidin-1-yl)-3-(2-chlorobenzyl)-5-methyl-4-oxo-4,5-dihydro-3H-imidazo[4,5-c]quinoline-8-carboxylic acid formation at 1 uM after 30 mins by HPLC/MS/MS analysis relative to control; format: ADME, cell-free; conditions: 0.5 h; procedure, shortened: as §1
[26] = Drug metabolism in human liver S9 fraction assessed as 2-(3-aminopiperidin-1-yl)-3-(2-chlorobenzyl)-5-methyl-4-oxo-4,5-dihydro-3H-imidazo[4,5-c]quinoline-8-carboxylic acid formation at 1 uM after 30 mins by HPLC/MS/MS analysis relative to control; format: ADME, subcellular; conditions: s9, 0.5 h; procedure, shortened: as §1
Serum [27] = assay: Drug metabolism in human serum assessed as 2-(3-aminopiperidin-1-yl)-3-(2-chlorobenzyl)-5-methyl-4-oxo-4,5-dihydro-3H-imidazo[4,5-c]quinoline-8-carboxylic acid formation at 1 uM after 30 mins by HPLC/MS/MS analysis relative to control; format: ADME, cell-free; conditions: 0.5 h; procedure, shortened: as §1
Rattus norvegicus [28] = assay: Cmax in rat assessed as 2-(3-aminopiperidin-1-yl)-3-(2-chlorobenzyl)-5-methyl-4-oxo-4,5-dihydro-3H-imidazo[4,5-c]quinoline-8-carboxylic acid level at 20 mg/kg, po; format: ADME, organism-based; design: dose 20 mg/kg, route oral; conditions: in vivo
Rattus norvegicus [29] = assay: Tmax in rat assessed as 2-(3-aminopiperidin-1-yl)-3-(2-chlorobenzyl)-5-methyl-4-oxo-4,5-dihydro-3H-imidazo[4,5-c]quinoline-8-carboxylic acid level at 20 mg/kg, po; format: ADME, organism-based; design: dose 20 mg/kg, route oral; conditions: in vivo
Rattus norvegicus [30] = assay: AUC in rat assessed as 2-(3-aminopiperidin-1-yl)-3-(2-chlorobenzyl)-5-methyl-4-oxo-4,5-dihydro-3H-imidazo[4,5-c]quinoline-8-carboxylic acid level at 20 mg/kg, po; format: ADME, organism-based, Plasma; design: dose 20 mg/kg, route oral; conditions: in vivo
Rattus norvegicus [31] = assay: Oral bioavailability in rat assessed as 2-(3-aminopiperidin-1-yl)-3-(2-chlorobenzyl)-5-methyl-4-oxo-4,5-dihydro-3H-imidazo[4,5-c]quinoline-8-carboxylic acid level at 20 mg/kg; format: ADME, organism-based; conditions: in vivo
Plasma = assay: Plasma concentration in rat at 20 mg/kg, po; format: ADME, organism-based; design: dose 20 mg/kg, route oral; conditions: in vivo
Procedure, shortened: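 Rats dosed orally with prodrug; plasma levels of prodrug and carboxylate active metabolite measured over time, limit of quantification 1.0 ng/mL.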

Rattus norvegicus [32] = assay: In vivo inhibition of DPP4 in Sprague-Dawley rat at 3 mg/kg, po after 1 hr; format: functional
Procedure, shortened: (§2)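 Male SD rats, 11 weeks, fasted 24 h before predose sampling and throughout; single oral gavage 3 mg/kg. Blood taken −0.5, 1, 2, 4, 6, 10, 24 h. Plasma DPP-4 activity: Gly-Pro-MCA substrate, HEPES/NaCl/MgCl2 buffer pH 7.8, stopped with 5% acetic acid after 20 min, AMC fluorescence 360/460 nm against AMC standard curve; duplicates, background-subtracted, mU/mL plasma.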

Rattus norvegicus [33] = assay: In vivo inhibition of DPP4 in Sprague-Dawley rat at 3 mg/kg, po after 10 hrs; format: functional; procedure, shortened: as §2
Rattus norvegicus [34] = assay: Reduction of blood glucose level in po dosed Zucker fatty rat model by OGTT analysis; format: functional, organism-based
Rattus norvegicus [35] = assay: Reduction of blood glucose level in Zucker fatty rat model at 1 mg/kg, po by OGTT analysis; format: functional, organism-based; design: dose 1 mg/kg

Compound	remaining at 0.5 h, 1 µM [1] [%]	remaining at 0.5 h, 1 µM [2] [%]	remaining at 0.5 h, 1 µM [3] [%]	remaining at 0.5 h, 1 µM [4] [%]	Papp [5] [×10⁻⁶ cm/s]	Papp [6] [×10⁻⁶ cm/s]	solubility [11] [µg/mL]	solubility [12] [µg/mL]	solubility [13] [µg/mL]	also measured
Cc1oc(=O)oc1COC(=O)c1ccc2c(c1)c1nc(N3CCC[C@@H](N)C3)n(Cc3cc(F)ccc3Cl)c1c(=O)n2C.Cl	1	< 0.5	3.5	< 0.5	11	8.4	< 1	2	25	IC50 (Dipeptidyl peptidase 4): 4.7 nM; Cmax (Rattus norvegicus [7]): 14.8 ng/mL; Tmax (Rattus norvegicus [8]): 2 h; AUC (Rattus norvegicus [9]): 72.7 ng·h/mL; F (Rattus norvegicus [10]): 11.7%
Cc1oc(=O)oc1COC(=O)c1ccc2c3nc(N4CCC[C@@H](N)C4)n(Cc4cc(F)ccc4Cl)c3c(=O)n(C)c2c1.Cl	3.6	< 0.5	13	< 0.5	15.8	15.9	< 1	1	47	AUC (Rattus norvegicus [14]): 43.9 ng·h/mL; F (Rattus norvegicus [15]): 4.8%
Cc1oc(=O)oc1COC(=O)c1ccc2c3nc(N4CCC[C@@H](N)C4)n(Cc4ccccc4Cl)c3c(=O)n(C)c2c1.Cl	1	< 0.5	17	< 0.5	12.5	14.2	2	2	54	Drug metabolism [16]: metabolite_detected; Drug metabolism (Serum [17]): metabolite_detected; Drug metabolism [18]: metabolite_detected; Drug metabolism (Serum [19]): metabolite_detected; Cmax (Rattus norvegicus [20]): 81.7 ng/mL; Tmax (Rattus norvegicus [21]): 0.25 h; AUC (Rattus norvegicus [22]): 61.9 ng·h/mL; F (Rattus norvegicus [23]): 4%
Cc1oc(=O)oc1COC(=O)c1ccc2c(c1)c1nc(N3CCC[C@@H](N)C3)n(Cc3ccccc3Cl)c1c(=O)n2C.Cl	< 0.5	< 0.5	7.8	< 0.5	10.3	12.1	< 1	3	210	Drug metabolism [24]: metabolite_detected; Drug metabolism (Serum [25]): metabolite_detected; Drug metabolism [26]: metabolite_detected; Drug metabolism (Serum [27]): metabolite_detected; Cmax (Rattus norvegicus [28]): 94.1 ng/mL; Tmax (Rattus norvegicus [29]): 2 h; AUC (Rattus norvegicus [30]): 728 ng·h/mL; F (Rattus norvegicus [31]): 35%; Cp (Plasma): < 1 ng/mL; inhibition in vivo at 3 mg/kg (Rattus norvegicus [32]): 87%; inhibition in vivo at 3 mg/kg (Rattus norvegicus [33]): 64%; Activity (Rattus norvegicus [34]): Dose-dependent effect; Activity (Rattus norvegicus [35]): Active
